Results on 6 compounds are retold here after ChEMBL document CHEMBL1154577, “Cytotoxic biflavonoids from Selaginella delicatula” (J Nat Prod, 2000).

One may read the IC50 as the concentration at which inhibition is half-maximal. One may read the inhibition as the relative decrease from the control value, in per cent.

In series [1] the test system is Raji. Nature of the series: Cytotoxicity against human Raji cells after 3 days. It is filed as functional, cell-based. The settings on record: 72 h. The method, boiled down: (§1)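 K562 (erythroleukemia) and Raji (EBV-transformed B) cells grown in RPMI-1640 with 10% FCS, 100 U/mL penicillin and 100 µg/mL streptomycin at 37 °C under humidified 5% CO2. They were cultured with or without various concentrations for 3 days, then pulsed with tritiated thymidine for 16 h before harvest. Radioactivity was counted by scintillation and inhibition calculated; mean of three independent experiments.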

Series [2] deals with Calu-1. The series can be described thus: Cytotoxicity against human Calu1 cells after 3 days. It is filed as functional, cell-based. Particulars: Calu-1, 72 h. The method, boiled down: (§2)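 Vero, Wish, Calu-1 and HeLa cells were kept in MEM with 10% FCS, 100 µg/mL streptomycin and 100 U/mL penicillin at 37 °C under humidified 5% CO2. Cells were exposed to various concentrations, or none, for 3 days, with a tritiated thymidine pulse for the final 16 h before harvest. Incorporation was read by scintillation counting and inhibition calculated; three independent experiments averaged.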

The test system of series [3] is K562. The series can be described thus: Cytotoxicity against human K562 cells after 3 days. It is filed as functional, cell-based. The settings on record: K562, 72 h. The method, boiled down:
as §1

For another series, the system named is Vero. Nature of the series: Cytotoxicity against african green monkey Vero cells after 3 days. It is filed as cell-based. The settings on record: Chlorocebus sabaeus, 72 h. Put shortly:
as §2

For series [4], the system named is WISH. Nature of the series: Cytotoxicity against human Wish cells after 3 days. It is filed as cell-based. Particulars: 72 h. The method, boiled down: as §2
Series [5] relates to HeLa. Nature of the series: Cytotoxicity against human HeLa cells after 3 days. It is filed as functional, cell-based. Particulars: 72 h. Put shortly: as §2
For series [6], the system named is Raji. Nature of the series: Cytotoxicity against human Raji cells at 100 uM after 3 days. The format is functional. Particulars: 72 h. The method, boiled down:
as §1

Series [7] deals with Raji. The series can be described thus: Cytotoxicity against human Raji cells at 50 uM after 3 days. It is filed as functional. Particulars: 72 h. The method, boiled down:
as §1

Series [8] concerns Raji. Nature of the series: Cytotoxicity against human Raji cells at 25 uM after 3 days. It is filed as functional. Particulars: 72 h. The method, boiled down: as §1
Series [9] has as its system Raji. The series can be described thus: Cytotoxicity against human Raji cells at 12.5 uM after 3 days. The format is functional. The settings on record: 72 h. The method, boiled down: as §1
The test system of series [10] is Calu-1. Nature of the series: Cytotoxicity against human Calu1 cells at 100 uM after 3 days. The format is functional. The settings on record: Calu-1, 72 h. Put shortly: as §2
For series [11], the system named is Calu-1. The series can be described thus: Cytotoxicity against human Calu1 cells at 50 uM after 3 days. The format is functional. Particulars: Calu-1, 72 h. The method, boiled down:
as §2

In series [12] the test system is Calu-1. Nature of the series: Cytotoxicity against human Calu1 cells at 25 uM after 3 days. Particulars: Calu-1, 72 h. The format is functional. The method, boiled down: as §2
Series [13] deals with Calu-1. Nature of the series: Cytotoxicity against human Calu1 cells at 12.5 uM after 3 days. It is filed as functional. Particulars: Calu-1, 72 h. The method, boiled down: as §2
The test system of series [14] is K562. The series can be described thus: Cytotoxicity against human K562 cells at 100 uM after 3 days. It is filed as functional. The settings on record: K562, 72 h. Put shortly:
as §1

Series [15] is described as follows: Cytotoxicity against african green monkey Vero cells at 100 uM after 3 days. The format is cell-based. Particulars: chlorocebus sabaeus, read-out: INH. Put shortly:
as §2

The subject of series [16] is HeLa. Nature of the series: Cytotoxicity against human HeLa cells at 100 uM after 3 days. The format is functional. The settings on record: 72 h. The method, boiled down:
as §2

The test system of series [17] is WISH. The series can be described thus: Cytotoxicity against human Wish cells at 100 uM after 3 days. The settings on record: 72 h. The format is cell-based. The method, boiled down: as §2

On to `O=c1cc(-c2ccc(O)c(-c3c(O)cc(O)c4c(=O)cc(-c5ccc(O)cc5)oc34)c2)oc2cc(O)cc(O)c12` [AMENTOFLAVONE], for which the concentration for half-maximal inhibition (IC50) in the series with Raji [1], with Calu-1 [2], with K562 [3], in the series with Vero, in the series on WISH [4] and in the series with HeLa [5] was more than 100 µM in each case.
On to `O=c1cc(-c2ccc(O)c(-c3c(O)cc4oc(-c5ccc(O)cc5)cc(=O)c4c3O)c2)oc2cc(O)cc(O)c12` [ROBUSTAFLAVONE], for which the IC50 with Raji [1], in the series with Calu-1 [2], with K562 [3], in the series on Vero, in the series on WISH [4] and in the series with HeLa [5] was more than 100 µM each time.
As to `COc1ccc(-c2cc(=O)c3c(O)cc(O)cc3o2)cc1-c1c(O)cc2oc(-c3ccc(O)cc3)cc(=O)c2c1O`, the inhibition at 100 µM in the series with Raji [6] came to 98.4%; in the series with Calu-1 [10] it was 100%; with K562 [14], 10.8%; with HeLa [16], 5.5%. The values for the inhibition at 50 µM in the series on Raji [7] and in the series with Calu-1 [11] were 68.5% and 77.9%, respectively. Further, the results for the inhibition at 25 µM in the series with Raji [8] and in the series with Calu-1 [12] were 60.7% and 44.6%, respectively. The inhibition at 12.5 µM in the series on Raji [9] was determined as 34.2%; in the series with Calu-1 [13], 42.6%. Moreover, the cytotoxicity at 72 h, 100 µM in [15] is -6.6%. The “inhibition (INH)” value in the series on WISH [17] is reported as -90%.
As for `COc1cc(O)c2c(=O)cc(-c3ccc(OC)c(-c4c(OC)cc5c(c4O)C(=O)C[C@H](c4ccc(O)cc4)O5)c3)oc2c1`, the half-inhibitory concentration (IC50) in the series with Raji [1], in the series with Calu-1 [2], in the series with K562 [3], with Vero, in the series with WISH [4] and in the series on HeLa [5] was more than 100 µM throughout.
Regarding `COc1cc(O)c2c(=O)cc(-c3ccc(OC)c(-c4c(O)cc5c(c4O)C(=O)C[C@H](c4ccc(O)cc4)O5)c3)oc2c1`, the inhibition at 100 µM in the series with Raji [6] was 96.3%; with Calu-1 [10] it was 100%; in the series on K562 [14] it was 18%; in the series with HeLa [16], 35%. Further, the values for the inhibition at 50 µM with Raji [7] and in the series on Calu-1 [11] were 24.7% and 55.4%, respectively. Also, the inhibition at 25 µM was found to be 22.3% in the series with Raji [8] and 29.9% with Calu-1 [12]. Besides, the inhibition at 12.5 µM in the series on Raji [9] was found to be 17.9%; in the series on Calu-1 [13], 15.8%. The cytotoxicity at 72 h, 100 µM in series [15] came to 26.8%. In addition, the “inhibition (INH)” value in the series with WISH [17] is -65%.
For the compound `COc1cc(O)c2c(=O)cc(-c3ccc(OC)c(-c4c(O)cc5oc(-c6ccc(O)cc6)cc(=O)c5c4O)c3)oc2c1`, the concentration for half-maximal inhibition (IC50) in the series with Raji [1], in the series on Calu-1 [2], in the series on K562 [3], in the series with Vero, in the series on WISH [4] and in the series on HeLa [5] was more than 100 µM in each case.
